In ChEMBL document CHEMBL4406901, “Synthesis, 3D-structure and stability analyses of NRPa-308, a new promising anti-cancer agent” (Bioorg Med Chem Lett, 2019):

How the values were obtained:
[1] = Chemical stability of compound in DMSO/aqueous buffer at 1 mg at pH 0.9 to 8.4 incubated at 25 degree C and measured upto 16 days by HPLC analysis; type: physicochemical; conditions: read-out: Stability
In short: (§1)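 Compound held in aqueous buffers at pH 0.9, 7.4 and 8.4 at 25 °C or 37 °C for up to 16 days; the chromatographic profile was followed by HPLC.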

[2] = Retention time of compound in human BT549 cells at 2 uM incubated at 37 degree C measured after 3 days by HPLC analysis; type: ADME, cell-based; conditions: bt-549, 72 h
In short: (§2)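 MDA-MB-231 or BT-549 breast cancer cells were cultured with […] of compound for three days at 37 °C. Supernatant was analysed by HPLC. Cells were then washed and lysed with methanol, and the intracellular compound was measured by quantitative HPLC dosage, giving mol per sample.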

BT-549 [3] = assay: Antiproliferative activity against human BT549 cells expressing NRP1 assessed as cell viability measured after 48 hrs by MTT assay; type: functional, cell-based; conditions: BT-549, 48 h
[4] = Retention time of compound in human MDA-MB-231 cells at 2 uM incubated at 37 degree C measured after 3 days by HPLC analysis; type: ADME, cell-based; conditions: mda-mb-231, 72 h; in short: as §2
MDA-MB-231 [5] = assay: Antitumour activity against human MDA-MB-231 cells xenografted in nude mouse assessed as reduction in tumour growth at 50 mg/kg, po administered every 3 days for 20 days and measured 3 times a week by caliper method relative to control; conditions: MDA-MB-231, po, read-out: TGI
[6] = Drug uptake in human MDA-MB-231 cells at 2 uM incubated at 37 degree C measured after 3 days by HPLC analysis; type: ADME, cell-based; conditions: mda-mb-231, 72 h; in short: as §2
MDA-MB-231 [7] = assay: Antiproliferative activity against human MDA-MB-231 cells expressing NRP1 assessed as cell viability measured after 72 hrs by MTT assay; type: functional, cell-based; conditions: MDA-MB-231, 72 h
[8] = Retention time of compound in pH 0.91 at 1 mg incubated at 37 degree C by HPLC analysis; type: physicochemical; in short: as §1
[9] = Retention time of compound in human MDA-MB-231 cell lysates at 2 uM incubated at 37 degree C measured after 3 days by HPLC analysis; type: ADME, subcellular, Lysate; conditions: mda-mb-231, 72 h; in short: as §2
[10] = Retention time of compound in human BT549 cell lysates at 2 uM incubated at 37 degree C measured after 3 days by HPLC analysis; type: ADME, subcellular, Lysate; conditions: bt-549, 72 h; in short: as §2
MDA-MB-231 [11] = assay: Antiproliferative activity against human MDA-MB-231 cells expressing NRP1 assessed as cell viability measured after 48 hrs by MTT assay; type: functional, cell-based; conditions: MDA-MB-231, 48 h
[12] = Retention time of compound at in pH 8.4 at 1 mg incubated at 37 degree C by HPLC analysis; type: physicochemical; in short: as §1
BT-549 [13] = assay: Antiproliferative activity against human BT549 cells expressing NRP1 assessed as cell viability measured after 72 hrs by MTT assay; type: functional, cell-based; conditions: BT-549, 72 h
[14] = Retention time of compound in pH 7.4 at 1 mg incubated at 37 degree C by HPLC analysis; type: physicochemical; in short: as §1
[15] = Chemical stability of compound in DMSO/aqueous buffer at 1 mg at pH 0.9 to 8.4 incubated at 37 degree C and measured upto 16 days by HPLC analysis; type: physicochemical; conditions: read-out: Stability; in short: as §1
[16] = Retention time of compound at 1mg measured immediately by HPLC analysis; type: physicochemical
[17] = Drug uptake in human BT549 cells at 2 uM incubated at 37 degree C measured after 3 days by HPLC analysis; type: ADME, cell-based; conditions: bt-549, 72 h; in short: as §2

| SMILES | remaining at 384 h [1] | Retention_time [2] | IC50 (BT-549 [3]) | Retention_time [4] | inhibition in vivo at 50 mg/kg (MDA-MB-231 [5]) | Drug uptake [6] | IC50 (MDA-MB-231 [7]) | Retention_time [8] | Retention_time [9] | Retention_time [10] | IC50 (MDA-MB-231 [11]) | Retention_time [12] | IC50 (BT-549 [13]) | Retention_time [14] | remaining at 384 h [15] | Retention_time [16] | Drug uptake [17] |
| --- | --- | --- | --- | --- | --- | --- | --- | --- | --- | --- | --- | --- | --- | --- | --- | --- | --- |
| CCOc1ccccc1NC(=O)c1ccc(C)c(S(=O)(=O)Nc2ccc(C)cc2)c1 | 100% | 4.05 min | 2100 nM | 4.492 min | > 60% | 5.14 nmol | 200 nM | 4.058 min | 4.025 min | 3.992 min | 4900 nM | 4.05 min | 100 nM | 4.067 min | 100% | 4.075 min | 1.4 nmol |
| CCN(CC)CCNC(=O)c1c(C)[nH]c(/C=C2\C(=O)Nc3ccc(F)cc32)c1C [SUNITINIB] |  |  | 2200 nM |  |  |  | 3700 nM |  |  |  | 2600 nM |  | 3500 nM |  |  |  |  |
